Screens (PubChem)
Lung fibro prol: antiproliferative effect on LL 47 fibroblasts – human, LL 47 cells, CellTiter-Glo luminescence, primary screen; 85,000 compounds, 1.1% hits; viability, % at 10 µM; AID 719, 2007; LL 47 human lung fibroblast viability, ATP luminescence; hits give low values;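 active means viability at or below 50% in the single dose screen; inactive means viability above 50%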;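 further: compound exposure lasted 72 h before the ATP readout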
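Test system: LL 47 human lung fibroblasts / Quantity: 1,150 cells in each well / Medium: IMEM growth medium with 15% fetal bovine serum / Incubation: 72 h compound exposure at 37 °C after overnight plating / Detection: CellTiter-Glo luminescence measuring cellular ATP / Read-out: % viability versus median cells-only luminescence / Benchmarks: cell-only wells, no compound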
H69AR inhibit: proliferation blockers of H69AR lung cancer cells, primary screen, cell-based, human, 86K library. H69AR lung tumor viability, ATP luminescence, 72 h; hits give low values. viability, % at 10 µM. 85,000 compounds, 6% hits. AID 598, 2007;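 active means viability at or below 40%; inactive means viability above 40%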;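 further: multidrug resistant small cell line overexpressing MRP-1 efflux transporter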
HCT116 PTEN-null: growth suppression of PTEN-null HCT116, primary screen, cell-based, CellTiter-Glo | HCT116 PTEN-null viability, 60 h; hits give low values | viability, % at 10 µM | 140,000 compounds, 1.2% hits | AID 827, 2007;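 active means viability at or below a set limit, 4 SD under the median of all tested compounds, cut at about 3.7% in these data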;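 further: PTEN knockout HCT116 line with beta catenin targeted HCT116 as companion control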
HCT116 bCat-KO: primary screen for growth suppressors in beta-catenin knockout HCT116 cells (colon tumor, human); viability, % at 10 µM; 140,000 compounds, 1.5% hits; AID 818, 2007; HCT116 beta-catenin knockout viability, CellTiter-Glo, 60 h; hits give low values;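 active means viability at or under a set limit, the compound median less 4 SD, cut at about 6% in these data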
HUVEC inhibit: inhibitors of HUVEC proliferation, primary screen, cell-based, 384-well | CellTiter-Glo luminescence, 72 h; hits give low values | viability, % at 10 µM (by protocol) | 86,000 compounds, 1.1% hits;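 active means viability at or below 30%; inactive means viability above 30%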
A number is an active result; - = inactive; . = not tested or not shown. Shown is part of a subset that was picked to be rich in hits.

SMILES	Lung fibro prol	H69AR inhibit	HCT116 PTEN-null	HCT116 bCat-KO	HUVEC inhibit
Cc1nn(-c2nc3ccccc3s2)c(N)c1-c1ccccc1	-	-	-	-	-
CC1CCc2c(sc(NC(=O)CN3CCN(C(=O)c4ccco4)CC3)c2C#N)C1 (centres undefined)	.	.	-	-	.
CCOC(=O)c1ccc(-n2nc(C(F)(F)F)c3c(C)cc(=O)oc32)cc1	-	-	.	.	-
CC(C)OCC(O)CN1CCNCC1 (centres undefined)	.	.	-	-	.
FC(F)(F)c1cccc(Oc2nc(-c3ccccc3)nnc2C(F)(F)F)c1	.	.	-	-	.
O/N=C(\c1ccc(Cl)cc1Cl)c1ncc(C(F)(F)F)cc1Cl	-	-	-	-	-
C=CCn1c(SCc2csc(C)n2)nc2sc3c(c2c1=O)CCC(C)C3 (centres undefined)	-	30.7	-	-	-
COc1ccccc1/C=c1\sc2nc(-c3ccco3)nn2c1=O	-	35.8	-	-	-
Cc1ccc2c(c1)c1c3n2CCN(C(=O)C2CC2)C3CCC1 (centres undefined)	-	-	-	-	-
Cc1ccc(C2C(/C=C3/SC(=S)NC3=O)=C(c3cccs3)Oc3ccccc32)cc1 (centres undefined)	-	14.4	-	-	-
Cc1ccccc1Cc1c(C)nc2c(C(=O)NCc3ccc4c(c3)OCO4)cnn2c1C	-	29.4	-	-	-
N=c1n(CCN2CCCCC2)c2ccccc2n1CC(O)c1ccc(Cl)c(Cl)c1 (centres undefined)	.	.	1.1	0.9	.
N#Cc1ccc(-c2csc(NNC(=O)c3ccc(Br)cc3)n2)cc1	.	.	-	2.8	.
Cc1ccnc(NS(=O)(=O)c2ccc(N)cc2)n1	-	-	-	-	-
CNC(=S)N/N=C(\C)c1ccc(N2CCOCC2)cc1	.	.	1.3	4.8	.
CCOC(=O)N1CCC(NC(=O)c2ccc3c(c2)N(Cc2ccc(F)cc2)CCS3)CC1	-	24	-	-	-
O=C(COC(=O)c1c2c(nc3ccccc13)CCCC2)Nc1ccc2c(c1)OCO2	-	36	-	-	-
Cc1cc(C)cc(C(=O)O/N=C(\N)c2ccc(Br)cc2)c1	-	33.7	-	-	-
COc1ccccc1NC(=O)c1ccc(NS(=O)(=O)c2ccc(F)c(F)c2F)cc1	.	.	-	-	.
Oc1ccccc1C1Nc2cccc3cccc(c23)N1	-	33.7	-	-	-
O=C(Nc1cccc(Cl)c1)Nc1nnc(CC2=CCCCC2)s1	.	.	3.4	-	.
Cc1ccc(C(C)NC(=O)/C(C#N)=C\c2c(C)[nH]c3ccccc23)cc1 (centres undefined)	.	.	-	-	.
COc1ccccc1C1Nc2cccc3cccc(c23)N1	-	-	-	-	-
C=CCNC(=O)C(=O)NCCOc1ccccc1Cl	.	.	-	-	.
O=C(O)c1ccc(Cl)c(S(=O)(=O)NCc2ccco2)c1	-	-	-	-	-
SMILES	Lung fibro prol	H69AR inhibit	HCT116 PTEN-null	HCT116 bCat-KO	HUVEC inhibit
CCCc1sc(N/N=C/c2ccccn2)nc1-c1ccc(Br)cc1	29	11	-	-	5.2
CCOc1c(Br)cc(CNCc2cccs2)cc1OC	.	.	-	-	.
CC(C)(C)n1nnnc1C(c1cccs1)N(Cc1cccnc1)Cc1ccccc1Cl (centres undefined)	-	4.0	-	-	-
Cc1ccc2nc3c(cc2c1)c(NC(=O)c1ccccn1)nn3CC(C)C	-	-	-	-	-
Cc1csc(NC(=O)c2cc3c(C)nn(Cc4ccccc4Cl)c3s2)n1	.	.	-	-	.
Cn1c(C(=O)NCCCN2CCc3ccccc3C2)cc2c(=O)n(C)c3ccccc3c21	-	35	-	-	-
O=C(N=Nc1c(O)[nH]c2ccc(Br)cc12)c1cc(-c2cccc3ccccc23)n[nH]1	.	.	-	-	.
COc1ccc(C)cc1NC(=O)CN(Cc1nnc(-c2ccc(Cl)cc2)o1)C1CCCC1	-	2.4	-	-	-
C/C=C(\C)CN1CCN(c2ccc(C)cc2)CC1	-	-	-	-	-
COc1cc(OC)cc(-c2nc3cc(C)ccc3o2)c1	-	31.2	-	-	-
Cc1nc(C)c(CCNC(=O)c2ccccc2Br)s1	.	.	-	-	.
O=C(Nc1ccc(F)cc1)Nc1cc(OCC(F)(F)F)cc(OCC(F)(F)F)c1	.	.	3.7	5.5	.
COc1cc2c(cc1NC(=O)CN(C)Cc1cccc(OC)c1OC)oc1ccccc12	.	.	-	-	.
O=c1cc(Nc2ccc3c(c2)OCCO3)[nH]c(=O)n1Cc1ccc(F)cc1	-	-	-	-	-
CCOc1ccc(NC(=O)CN2CCN(CC(=O)Nc3ccc(Cl)c(C(F)(F)F)c3)CC2)cc1	-	-	-	-	-
COC(=O)c1c(NC(=O)COC(=O)[C@@H](NS(=O)(=O)c2ccc(C)cc2)C(C)C)sc2c1CCC2	.	.	-	-	.
O=C(Nc1nc(-c2cccs2)cs1)c1ccc(Cl)s1	-	3.6	-	-	-
CCCCOc1c(Br)cc(/C=N/O)cc1OCC	-	2.0	-	-	20.7
CCN1CCN(c2cc(C)c3cc(NC(=O)c4ccc5c(c4)OCO5)ccc3n2)CC1	.	.	-	-	.
COC(=O)C1=C(C)N(CCc2cc(OC)c(OC)c(OC)c2)C(=O)N[C@H]1c1ccc(Br)cc1	.	.	-	-	.
OC1(Cc2ccn[nH]2)CCCCC1	-	-	-	-	27.7
O=C(NCCc1ccncc1)Nc1cccc(Cl)c1	-	-	-	-	-
COC(=O)CSc1nc2cc(C)ccc2cc1C#N	.	-	-	-	-
Nc1ccc(O)c(-c2nc3ccccc3s2)c1	-	-	3.4	-	-
Cc1ccc(Sc2nc3c(c(=O)[nH]c(=O)n3C)n2CCc2ccccc2)cc1	-	14	2.8	-	-
CC(C)n1c(SCC(=O)N2c3ccccc3CCc3ccccc32)nc2c1c(=O)n(C)c(=O)n2C	-	20	.	.	-
N#C/C(=C\c1sc(N2CCOCC2)nc1-c1ccccc1)C(=O)Nc1cccc2ccccc12	.	.	2.3	3.9	.
COc1ccc(NC(=O)CSc2ncnc3c2sc2ccccc23)c(OC)c1	.	.	2.2	2.2	.
COc1cc(C(=O)Nc2cccc(-c3nc4cc(C)ccc4o3)c2)cc(OC)c1OC	-	27.7	-	-	-
